{"source": "ChEMBL document CHEMBL1157465", "about": "“Design, synthesis, and biological evaluation of novel 3-aryl-4-(1H-indole-3yl)-1,5-dihydro-2H-pyrrole-2-ones as vascular endothelial growth factor receptor (VEGF-R) inhibitors” (J Med Chem, 2008)", "biological_target": "Receptor tyrosine-protein kinase erbB-2 (Homo sapiens, UniProt P04626)", "sequence (P04626 whole entry, the tested form may be a part)": "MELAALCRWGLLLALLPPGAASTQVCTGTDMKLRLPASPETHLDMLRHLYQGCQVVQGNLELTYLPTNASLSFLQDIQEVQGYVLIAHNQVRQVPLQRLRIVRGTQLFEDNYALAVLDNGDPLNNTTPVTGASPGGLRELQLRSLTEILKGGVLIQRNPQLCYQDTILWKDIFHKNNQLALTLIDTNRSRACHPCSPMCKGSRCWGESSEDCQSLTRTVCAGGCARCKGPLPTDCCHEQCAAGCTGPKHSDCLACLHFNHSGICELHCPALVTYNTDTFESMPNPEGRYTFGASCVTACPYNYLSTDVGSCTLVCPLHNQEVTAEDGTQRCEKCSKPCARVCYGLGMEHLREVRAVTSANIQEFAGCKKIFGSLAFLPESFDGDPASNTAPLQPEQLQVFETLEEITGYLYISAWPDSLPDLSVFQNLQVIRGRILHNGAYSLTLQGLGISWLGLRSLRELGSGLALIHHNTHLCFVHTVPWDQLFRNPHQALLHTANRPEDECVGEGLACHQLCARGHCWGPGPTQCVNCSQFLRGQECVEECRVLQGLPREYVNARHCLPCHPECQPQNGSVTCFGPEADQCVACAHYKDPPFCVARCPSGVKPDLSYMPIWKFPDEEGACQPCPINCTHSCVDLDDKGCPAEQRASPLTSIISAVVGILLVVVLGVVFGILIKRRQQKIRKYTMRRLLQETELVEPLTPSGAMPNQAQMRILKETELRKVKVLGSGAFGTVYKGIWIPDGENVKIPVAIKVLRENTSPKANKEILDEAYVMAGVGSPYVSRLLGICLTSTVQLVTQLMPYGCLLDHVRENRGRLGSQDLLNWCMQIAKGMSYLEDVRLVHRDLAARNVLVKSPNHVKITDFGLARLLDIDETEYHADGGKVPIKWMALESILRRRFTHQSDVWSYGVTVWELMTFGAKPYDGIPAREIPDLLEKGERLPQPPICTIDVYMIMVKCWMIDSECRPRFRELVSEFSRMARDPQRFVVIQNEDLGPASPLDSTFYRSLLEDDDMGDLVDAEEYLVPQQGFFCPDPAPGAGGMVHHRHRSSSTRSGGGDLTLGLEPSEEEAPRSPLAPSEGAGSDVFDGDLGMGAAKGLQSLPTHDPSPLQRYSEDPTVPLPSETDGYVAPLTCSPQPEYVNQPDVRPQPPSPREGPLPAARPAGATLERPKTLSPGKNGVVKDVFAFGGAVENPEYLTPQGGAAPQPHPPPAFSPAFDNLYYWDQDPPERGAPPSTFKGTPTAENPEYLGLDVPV", "assay": "Inhibition of human recombinant ERBB2", "summary_of_the_method": "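Human kinases expressed in Sf9 cells via baculovirus as GST or His fusions and affinity purified. 33PanQinase assay in 60 mM HEPES-NaOH pH 7.5, 3 mM MgCl2, 3 mM MnCl2, 3 µM orthovanadate, 1.2 mM DTT, 1 µM [γ-33P]ATP, 1% DMSO; 30 °C, 80 min. Substrates: poly(Glu,Tyr) 4:1 for ERBB2, IGF1-R and SRC; poly(Ala,Glu,Lys,Tyr) 6:2:5:1 for FLT3. IC50 from 10 concentrations by scintillation counting.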", "data": [{"smiles": "COc1cc(C2=C(c3cn(COC(C)(C)C)c4ccccc34)CNC2=O)cc(OC)c1OC", "values": [{"measurement": "IC50", "value": 25, "unit": "µM"}]}]}
